Measurements published in ChEMBL document CHEMBL1141034, “Optimization of the in vitro and in vivo properties of a novel series of 2,4,5-trisubstituted imidazoles as potent cholecystokinin-2 (CCK2) antagonists” (J Med Chem, 2005).
Activity calls are given as the source filed them. No cut-off for these calls is given here.

Assays:
[1] = molecular target: T1, Cholecystokinin receptor type A (Cavia porcellus, UniProt Q63931); test: Concentration required to inhibit the binding of 20 pM [125I]BH-CCK-8S radioligand to guinea pig pancreas CCK1 receptor
T1 sequence (Q63931 whole entry): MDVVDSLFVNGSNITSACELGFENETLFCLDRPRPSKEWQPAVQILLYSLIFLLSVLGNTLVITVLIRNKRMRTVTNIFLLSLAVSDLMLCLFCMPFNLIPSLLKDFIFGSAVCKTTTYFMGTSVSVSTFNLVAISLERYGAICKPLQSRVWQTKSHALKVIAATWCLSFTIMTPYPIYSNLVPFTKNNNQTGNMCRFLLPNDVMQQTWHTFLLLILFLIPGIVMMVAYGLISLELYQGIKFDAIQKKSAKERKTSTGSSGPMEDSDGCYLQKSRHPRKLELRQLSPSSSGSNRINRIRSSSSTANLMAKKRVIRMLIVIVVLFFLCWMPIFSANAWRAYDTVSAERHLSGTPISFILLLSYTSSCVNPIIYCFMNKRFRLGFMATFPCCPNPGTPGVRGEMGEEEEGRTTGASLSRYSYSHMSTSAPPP
Outline: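 CCK1 sites on guinea pig pancreatic cells. Competition with 20 pM [125I]BH-CCK-8S, reported as pKI. At least three separate experiments give ± SEM. Where only two experiments were run, no error is given (approximate SEM 0.1 log units).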

[2] = molecular target: T2, Gastrin/cholecystokinin type B receptor (Mus musculus, UniProt P56481); test: Concentration required to inhibit the binding of 20 pM [125I]-BH-CCK-8S radioligand to mouse cortical membrane CCK2 receptor
T2 sequence (P56481 whole entry): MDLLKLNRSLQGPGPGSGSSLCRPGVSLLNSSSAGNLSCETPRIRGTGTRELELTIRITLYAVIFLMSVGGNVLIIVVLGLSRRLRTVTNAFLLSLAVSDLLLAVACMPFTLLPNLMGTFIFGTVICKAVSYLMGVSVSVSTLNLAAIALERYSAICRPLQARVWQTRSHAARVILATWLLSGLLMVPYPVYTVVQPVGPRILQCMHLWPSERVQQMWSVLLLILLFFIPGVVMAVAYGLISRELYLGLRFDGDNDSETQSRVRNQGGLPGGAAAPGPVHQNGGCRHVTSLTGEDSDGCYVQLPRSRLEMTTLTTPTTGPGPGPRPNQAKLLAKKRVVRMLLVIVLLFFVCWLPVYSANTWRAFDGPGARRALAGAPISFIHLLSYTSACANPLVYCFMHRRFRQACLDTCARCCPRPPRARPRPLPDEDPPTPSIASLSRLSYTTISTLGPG
Outline: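 Mouse cerebral cortex homogenates. Competition with 20 pM [125I]BH-CCK-8S for CCK2 sites, reported as pKI. At least three separate experiments give ± SEM. Where only two experiments were run, no error is given (approximate SEM 0.1 log units).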

[3] = molecular target: T3, Gastrin/cholecystokinin type B receptor (Rattus norvegicus) (UniProt P30553); test: Antagonist activity against CCK2 receptor estimated from single shifts of pentagastrin concentration-effect curves in the isolated rat stomach; […]; type: functional, tissue-based
T3 sequence (whole entry): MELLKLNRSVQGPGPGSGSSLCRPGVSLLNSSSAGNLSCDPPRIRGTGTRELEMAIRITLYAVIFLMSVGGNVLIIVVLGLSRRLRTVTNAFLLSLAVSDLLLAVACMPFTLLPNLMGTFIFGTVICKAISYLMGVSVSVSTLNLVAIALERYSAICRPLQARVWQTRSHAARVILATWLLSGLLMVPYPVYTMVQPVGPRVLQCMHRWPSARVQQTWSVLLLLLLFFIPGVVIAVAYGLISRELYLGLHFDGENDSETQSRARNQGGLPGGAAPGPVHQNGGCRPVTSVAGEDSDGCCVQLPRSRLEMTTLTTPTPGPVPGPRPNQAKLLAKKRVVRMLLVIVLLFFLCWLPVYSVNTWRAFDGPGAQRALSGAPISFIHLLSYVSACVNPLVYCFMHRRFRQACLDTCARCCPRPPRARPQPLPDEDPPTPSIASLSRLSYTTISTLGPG

[4] = molecular target: T4, Gastrin/cholecystokinin type B receptor (Rattus norvegicus, UniProt P30553); test: Antagonist activity against CCK2 receptor estimated from single shifts of pentagastrin concentration-effect curves in the isolated rat stomach; type: functional, tissue-based; conditions: read-out: pA2 (converted)
T4 sequence (P30553 whole entry): T3 sequence (whole entry)

[5] = molecular target: T5, Gastrin/cholecystokinin type B receptor (Canis lupus familiaris, UniProt P30552); test: Concentration required to inhibit the binding of [125I]-BH-CCK-8S radioligand to canine gastric mucosa CCK2 receptor
T5 sequence (P30552 whole entry): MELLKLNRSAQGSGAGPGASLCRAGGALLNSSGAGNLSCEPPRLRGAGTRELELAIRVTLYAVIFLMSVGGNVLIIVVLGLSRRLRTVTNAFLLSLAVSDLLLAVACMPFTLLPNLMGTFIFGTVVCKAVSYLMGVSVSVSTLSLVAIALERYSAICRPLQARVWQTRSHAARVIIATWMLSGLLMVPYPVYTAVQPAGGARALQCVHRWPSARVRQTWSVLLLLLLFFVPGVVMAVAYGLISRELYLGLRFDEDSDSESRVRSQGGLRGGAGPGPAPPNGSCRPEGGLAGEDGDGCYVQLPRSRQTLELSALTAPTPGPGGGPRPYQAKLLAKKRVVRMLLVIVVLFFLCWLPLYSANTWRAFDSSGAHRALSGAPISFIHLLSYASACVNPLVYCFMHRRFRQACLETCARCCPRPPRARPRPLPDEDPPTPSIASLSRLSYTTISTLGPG
Outline: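 Canine gastric mucosa. Competition with [125I]BH-CCK-8S for CCK2 binding sites, reported as pIC50 ± SEM.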

[6] = molecular target: T6, Gastrin/cholecystokinin type B receptor (Canis lupus familiaris) (UniProt P30552); test: Percent inhibition (i.v., 3.0 mg/Kg) against dog CCK2 receptor
T6 sequence (whole entry): T5 sequence (P30552 whole entry)
Outline: (§1)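 Conscious dogs given a bolus iv or intraduodenally during pentagastrin-stimulated acid secretion. Result is the peak percentage inhibition of acid output in the first four collection periods (1 h) after dosing, ± SEM, with the number of replicates stated.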

[7] = Lipophilicity was measured in octanol/buffer (pH 7.4); type: physicochemical
Outline: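 log D from partition between octanol and buffer at pH 7.4, given ± error.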

[8] = molecular target: T6, Gastrin/cholecystokinin type B receptor (Canis lupus familiaris); test: Percent inhibition (i.v., 1.0 mg/Kg) against dog CCK2 receptor; outline: as §1
[9] = molecular target: T6, Gastrin/cholecystokinin type B receptor (Canis lupus familiaris); test: Percent inhibition (i.d., 10.0 mg/Kg) against dog CCK2 receptor; outline: as §1

Row | Ki [1] [nM] | Ki [2] [nM] | Structure (SMILES) | further results
1 | 776 | 27.5 | O=C(O)c1cccc(NC(=O)c2nc(C34CCC(CC3)CC4)[nH]c2COC23CC4CC(CC(C4)C2)C3)c1 | –
2 | 2510 | – | O=C(O)c1cccc(NC(=O)c2[nH]c(-c3ccc4ccccc4c3)nc2CC2CCCCCC2)c1 | pA2 [3]: inactive
3 | 661 | 8320 | Cc1ccccc1-c1nc(C(=O)Nc2cccc(C(=O)O)c2)c(CCC(C)C)[nH]1 | Kb [4]: 26.3 nM
4 | 123 | 3.02 | Cc1cc(C)c(-c2nc(C(=O)Nc3ccc(C)c(C(=O)O)c3)c(CCC34CC5CC(CC(C5)C3)C4)[nH]2)c(C)c1 | IC50 [5]: 39.8 nM; inhibition [6]: 76%; logD [7]: 4.9; Kb [4]: 3.31 nM
5 | – | > 100000 | COC(=O)c1cccc(NC(=O)c2[nH]c(-c3ccccc3C)nc2CCC23CC4CC(CC(C4)C2)C3)c1 | –
6 | 562 | 13.5 | O=C(O)c1cccc(NC(=O)c2nc(C3CCCCC3)[nH]c2COC23CC4CC(CC(C4)C2)C3)c1 | IC50 [5]: 19.5 nM; inhibition [8]: 76%; logD [7]: 2.73
7 | 1450 | – | CC(C)c1nc(C(=O)Nc2cccc(C(=O)O)c2)c(CCC23CC4CC(CC(C4)C2)C3)[nH]1 | –
8 | 661 | – | Cc1ccccc1-c1nc(C(=O)Nc2cccc(C(=O)O)c2)c(CCC23CC4CC(CC(C4)C2)C3)[nH]1 | –
9 | 2090 | – | O=C(O)c1cccc(NC(=O)c2cc(-c3ccccc3)[nH]c2CCC23CC4CC(CC(C4)C2)C3)c1 | pA2 [3]: inactive
10 | 562 | – | Cc1ccccc1-c1nc(C(=O)Nc2ccc(F)c(C(=O)O)c2)c(CCC23CC4CC(CC(C4)C2)C3)[nH]1 | –
11 | 126 | – | O=C(O)c1cccc(NC(=O)c2[nH]c(C3CCCCCC3)nc2CCC23CC4CC(CC(C4)C2)C3)c1 | –
12 | – | 11200 | CNc1cccc(NC(=O)c2[nH]c(-c3ccccc3C)nc2CCC23CC4CC(CC(C4)C2)C3)c1 | –
13 | 324 | 20.4 | O=C(O)c1cccc(NC(=O)c2[nH]c(C34CCC(CC3)CC4)nc2CCC23CC4CC(CC(C4)C2)C3)c1 | –
14 | – | > 100000 | Cc1cccc(NC(=O)c2[nH]c(-c3ccccc3C)nc2CCC23CC4CC(CC(C4)C2)C3)c1 | –
15 | 2190 | – | Cc1ccccc1-c1cc(C(=O)Nc2cccc(C(=O)O)c2)c(CCC23CC4CC(CC(C4)C2)C3)[nH]1 | pA2 [3]: inactive
16 | 562 | – | CC1(c2nc(C(=O)Nc3cccc(C(=O)O)c3)c(CCC34CC5CC(CC(C5)C3)C4)[nH]2)CCCCC1 | –
17 | 398 | – | Cc1ccccc1-c1nc(C(=O)Nc2cccc(CC(=O)O)c2)c(CCC23CC4CC(CC(C4)C2)C3)[nH]1 | pA2 [3]: inactive
18 | 617 | – | Cc1ccc(-c2nc(C(=O)Nc3cccc(C(=O)O)c3)c(CCC34CC5CC(CC(C5)C3)C4)[nH]2)c(C)c1 | –
19 | 2340 | – | O=C(O)c1cccc(NC(=O)c2[nH]c(C3CC3)nc2CCC23CC4CC(CC(C4)C2)C3)c1 | –

The next lines start with the compound.

Row | Structure (SMILES) | Ki [1] [nM] | Ki [2] [nM] | further results
20 | CC(C)(C)c1nc(C(=O)Nc2cccc(C(=O)O)c2)c(CCC23CC4CC(CC(C4)C2)C3)[nH]1 | 2880 | – | –
21 | O=C(O)c1cccc(NC(=O)c2[nH]c(C3CCCCCCCCCCC3)nc2CCC23CC4CC(CC(C4)C2)C3)c1 | – | – | pA2 [3]: inactive
22 | Cc1ccc(NC(=O)c2nc(-c3ccccc3C)[nH]c2CCC23CC4CC(CC(C4)C2)C3)cc1C(=O)O | 417 | – | Kb [4]: 33.1 nM
23 | O=C(O)c1cccc(NC(=O)c2[nH]c(C3CCCC3)nc2CCC23CC4CC(CC(C4)C2)C3)c1 | 525 | 39.8 | –
24 | Cc1cc(C)c(-c2nc(C(=O)Nc3cccc(C(=O)O)c3)c(CCC34CC5CC(CC(C5)C3)C4)[nH]2)c(C)c1 | 724 | 26.9 | –
25 | Cc1cccc(C)c1-c1nc(C(=O)Nc2cccc(C(=O)O)c2)c(CCC23CC4CC(CC(C4)C2)C3)[nH]1 | > 10000 | 141 | –
26 | COc1ccc(NC(=O)c2[nH]c(-c3ccccc3C)nc2CCC23CC4CC(CC(C4)C2)C3)cc1C(=O)O | – | – | pA2 [3]: inactive
27 | O=C(O)c1cccc(NC(=O)c2cc(-c3ccc4ccccc4c3)[nH]c2CC2CCCCCC2)c1 | 3020 | – | pA2 [3]: inactive
28 | O=C(O)c1cccc(NC(=O)c2[nH]c(-c3ccccc3)nc2CCC23CC4CC(CC(C4)C2)C3)c1 | 1320 | 316 | –
29 | Cc1ccccc1-c1nc(C(=O)Nc2cccc(C(=O)O)c2)c(CCC2CCCCC2)[nH]1 | 295 | 617 | –
30 | Cc1ccc(NC(=O)c2[nH]c(C3(C)CCCCC3)nc2CCC23CC4CC(CC(C4)C2)C3)cc1C(=O)O | – | 3.31 | IC50 [5]: 11.2 nM; inhibition [6]: 54%; logD [7]: 4.91
31 | Cc1ccccc1-c1nc(C(=O)Nc2cccc(C(=O)O)c2)c(CC23CC4CC(CC(C4)C2)C3)[nH]1 | – | – | pA2 [3]: inactive
32 | Cc1ccccc1-c1nc(CCC23CC4CC(CC(C4)C2)C3)c(C(=O)Nc2ccc(N(C)C)c(C(=O)O)c2)[nH]1 | 794 | – | –
33 | Cc1cc(C)c(-c2nc(C(=O)Nc3cccc(C(=O)O)c3)c(COC34CC5CC(CC(C5)C3)C4)[nH]2)c(C)c1 | 537 | 13.8 | IC50 [5]: 63.1 nM; inhibition [8]: 61%; logD [7]: 3.02
34 | Cc1ccccc1-c1nc(C(=O)Nc2cccc(CCC(=O)O)c2)c(CCC23CC4CC(CC(C4)C2)C3)[nH]1 | 302 | 6.92 | –
35 | O=C(O)c1cccc(NC(=O)c2[nH]c(C3CCCCC3)nc2CCC23CC4CC(CC(C4)C2)C3)c1 | 575 | – | IC50 [5]: 29.5 nM; inhibition [8]: 40%; inhibition [9]: 46%; logD [7]: 4.12
36 | CCCc1nc(C(=O)Nc2cccc(C(=O)O)c2)c(CCC23CC4CC(CC(C4)C2)C3)[nH]1 | 1120 | – | –
